These results are taken from ChEMBL document CHEMBL4382248, “Optimization of a 1,3,4-oxadiazole series for inhibition of Ca2+/calmodulin-stimulated activity of adenylyl cyclases 1 and 8 for the treatment of chronic pain” (Eur J Med Chem, 2019).

What is called IC50 is the concentration that gives 50% inhibition. What is called inhibition is the percentage by which the read-out fell short of the control.

The source made the active and inactive calls. The calls are words filed in the database; no cut-off is given here.

Series [1] deals with T1, Adenylate cyclase type 8 (Homo sapiens, UniProt P40145). In words: Inhibition of human AC8 expressed in HEK293 cells assessed as decrease in A23187-stimulated cAMP accumulation preincubated for 30 mins followed by A23187 stimulation and measured after 1 hr by fluorescence assay. Format: cell-based. In a few lines:
(§1)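 HEK cells stably expressing AC1 or AC8; Ca2+/calmodulin-stimulated cAMP accumulation measured. Dose-response curves began at 30 µM. […] Values are the mean and SEM of three independent experiments.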
A general note: Changes in cAMP serve as a functional read-out for many G protein-coupled receptors.

The species entered for the next series is Homo sapiens. In words: Selectivity ratio of IC50 for human AC8 expressed in HEK293 cells to IC50 for human AC1 expressed in HEK293 cells. It is filed as cell-based.
In series [2] the target is T2, Adenylate cyclase type 1 (Homo sapiens, UniProt Q08828). Nature of the series: Inhibition of human AC1 expressed in HEK293 cells assessed as decrease in A23187-stimulated cAMP accumulation preincubated for 30 mins followed by A23187 stimulation and measured after 1 hr by fluorescence assay. It is filed as cell-based. In a few lines: as §1
Target sequence in this assay (Q08828 whole entry): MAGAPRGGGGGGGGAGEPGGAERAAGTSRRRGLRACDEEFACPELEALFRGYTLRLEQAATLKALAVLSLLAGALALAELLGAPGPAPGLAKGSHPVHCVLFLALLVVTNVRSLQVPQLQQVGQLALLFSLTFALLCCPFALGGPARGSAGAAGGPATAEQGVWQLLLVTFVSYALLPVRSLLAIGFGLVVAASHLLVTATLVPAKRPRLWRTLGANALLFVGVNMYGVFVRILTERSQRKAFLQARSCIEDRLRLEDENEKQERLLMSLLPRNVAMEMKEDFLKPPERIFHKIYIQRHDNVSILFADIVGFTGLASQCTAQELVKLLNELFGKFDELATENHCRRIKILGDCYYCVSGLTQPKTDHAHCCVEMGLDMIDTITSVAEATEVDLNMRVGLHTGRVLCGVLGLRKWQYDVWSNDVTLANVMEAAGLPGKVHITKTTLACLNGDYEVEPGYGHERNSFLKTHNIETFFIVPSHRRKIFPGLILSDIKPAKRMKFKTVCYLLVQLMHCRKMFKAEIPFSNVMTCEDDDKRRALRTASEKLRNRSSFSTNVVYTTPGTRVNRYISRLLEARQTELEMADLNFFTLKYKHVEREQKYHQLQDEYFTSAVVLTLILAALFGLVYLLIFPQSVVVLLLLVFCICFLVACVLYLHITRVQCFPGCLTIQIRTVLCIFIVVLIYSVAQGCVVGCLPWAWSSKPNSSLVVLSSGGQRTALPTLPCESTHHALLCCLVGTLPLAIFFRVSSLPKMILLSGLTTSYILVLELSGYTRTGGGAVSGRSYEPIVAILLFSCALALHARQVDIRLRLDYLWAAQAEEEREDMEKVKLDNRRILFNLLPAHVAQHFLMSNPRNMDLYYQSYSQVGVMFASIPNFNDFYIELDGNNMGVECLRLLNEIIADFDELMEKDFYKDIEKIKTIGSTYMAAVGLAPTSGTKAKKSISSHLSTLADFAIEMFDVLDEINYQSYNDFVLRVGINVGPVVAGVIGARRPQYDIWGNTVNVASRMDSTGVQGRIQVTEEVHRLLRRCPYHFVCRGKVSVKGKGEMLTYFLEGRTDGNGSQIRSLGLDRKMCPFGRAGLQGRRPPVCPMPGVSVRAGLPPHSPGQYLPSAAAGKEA
Series [3] is described as follows: (§2) Cytotoxicity against HEK293 cells expressing human AC1 at 30 uM preincubated for 30 mins followed by A23187 stimulation and measured after 1 hr by CellTiter-Glo luminescent cell viability assay relative to control. Format: cell-based. The note with it: HEK293 cells expressing human AC1, read-out: Activity. In a few lines:
(§3)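 Cytotoxicity in HEK lines stably expressing AC1 or AC8: single 30 µM dose, 90 min incubation. Viability was read by luminescent ATP reporter as % of DMSO-treated (100%) and Triton-X-treated (0%) controls.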

The target in series [4] is Adenylate cyclase type 5 (Homo sapiens) (UniProt O95622). Nature of the series: Inhibition of human AC5 expressed in HEK293 cells assessed as forskolin-stimulated cAMP accumulation at 30 uM preincubated for 30 mins followed by forskolin stimulation and measured after 1 hr by fluorescence assay relative to control. Format: cell-based. Set-up: scale not given: the % may be the effect or the level left. In a few lines:
(§4)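 Group 2 AC2 (PKC-stimulated) or group 3 AC (forskolin-stimulated) cells were exposed to a single 30 µM dose (n = 3). cAMP activity was normalized to DMSO controls set as 100%.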

The target in series [5] is Adenylate cyclase type 2 (Homo sapiens) (UniProt Q08462). Nature of the series: Inhibition of human AC2 expressed in HEK293 cells assessed as PMA-stimulated cAMP accumulation at 30 uM preincubated for 30 mins followed by PMA stimulation and measured after 1 hr by fluorescence assay relative to control. It is filed as cell-based. Set-up: scale not given: the % may be the effect or the level left. In a few lines: as §4

Series [6] addresses T1, Adenylate cyclase type 8. In words: Inhibition of human AC8 expressed in HEK293 cells assessed as decrease in A23187-stimulated cAMP accumulation at 30 uM preincubated for 30 mins followed by A23187 stimulation and measured after 1 hr by fluorescence assay relative to control. Format: cell-based. In a few lines: as §1
A further series relates to HEK293. Described as §2. The settings on record: hek293, 1 h, 30 µM. Format: cell-based. In a few lines: as §3
In series [7] the target is T2, Adenylate cyclase type 1. Nature of the series: Inhibition of human AC1 expressed in HEK293 cells assessed as decrease in A23187-stimulated cAMP accumulation at 30 uM preincubated for 30 mins followed by A23187 stimulation and measured after 1 hr by fluorescence assay relative to control. Format: cell-based. In a few lines:
as §1
Target sequence in this assay (Q08828 whole entry, looked up): as the sequence (Q08828 whole entry) above

In series [8] the target is T2, Adenylate cyclase type 1. In words: Inhibition of human AC1 expressed in HEK293 AC3/AC6 deficit cells assessed as decrease in forskolin-stimulated cAMP accumulation preincubated for 30 mins followed by forskolin stimulation and measured after 1 hr by fluorescence assay. It is filed as cell-based. In a few lines:
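HEK cells lacking AC3/AC6 were transiently transfected with AC1. Cells were incubated with test compounds in the presence of forskolin at 3, 10 or 30 µM, and cAMP accumulation was measured.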
Target sequence in this assay (Q08828 whole entry, looked up): as the sequence (Q08828 whole entry) above

In series [9] the test system is Mus musculus. Nature of the series: Analgesic activity in C57BL/6 mouse model of CFA-induced inflammatory pain model assessed as reduction in mechanical sensitivity in ipsilateral paw at 5 mg/kg, ip measured after 30 mins post dose by von Frey filament test based modified up-and-down technique. It is filed as functional, organism-based. In a few lines:
(§5)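 Male C57BL/6 mice (n=7) received CFA in the ipsilateral hind paw. On day 2, after baseline hypersensitivity was measured, they were given vehicle or 5 mg/kg i.p. Mechanical sensitivity of ipsilateral and contralateral paws was recorded 30 min after injection. Analysis used two-way repeated-measures ANOVA with Bonferroni test.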

Series [10] has as its system Mus musculus. Nature of the series: Analgesic activity in C57BL/6 mouse model of CFA-induced inflammatory pain model assessed as reduction in mechanical sensitivity in ipsilateral paw at 5 mg/kg, ip measured after 1 day post dose by von Frey filament test based modified up-and-down technique. Format: functional, organism-based.
Series [11] deals with Mus musculus. Nature of the series: Effect on mechanical sensitivity in contralateral pa in C57BL/6 mouse model of CFA-induced inflammatory pain model at 5 mg/kg, ip measured after 30 mins post dose by von Frey filament test based modified up-and-down technique. Format: ADME, organism-based. The settings on record: in vivo, 0.5 h. In a few lines: as §5
The target in series [12] is T2, Adenylate cyclase type 1. In words: Inhibition of AC1 (unknown origin) expressed in HEK cells assessed as decrease in A23187-stimulated cAMP accumulation preincubated for 30 mins followed by A23187 stimulation and measured after 1 hr. Format: cell-based. In a few lines:
as §1
Target sequence in this assay (Q08828 whole entry): as above

T1 sequence (P40145 whole entry): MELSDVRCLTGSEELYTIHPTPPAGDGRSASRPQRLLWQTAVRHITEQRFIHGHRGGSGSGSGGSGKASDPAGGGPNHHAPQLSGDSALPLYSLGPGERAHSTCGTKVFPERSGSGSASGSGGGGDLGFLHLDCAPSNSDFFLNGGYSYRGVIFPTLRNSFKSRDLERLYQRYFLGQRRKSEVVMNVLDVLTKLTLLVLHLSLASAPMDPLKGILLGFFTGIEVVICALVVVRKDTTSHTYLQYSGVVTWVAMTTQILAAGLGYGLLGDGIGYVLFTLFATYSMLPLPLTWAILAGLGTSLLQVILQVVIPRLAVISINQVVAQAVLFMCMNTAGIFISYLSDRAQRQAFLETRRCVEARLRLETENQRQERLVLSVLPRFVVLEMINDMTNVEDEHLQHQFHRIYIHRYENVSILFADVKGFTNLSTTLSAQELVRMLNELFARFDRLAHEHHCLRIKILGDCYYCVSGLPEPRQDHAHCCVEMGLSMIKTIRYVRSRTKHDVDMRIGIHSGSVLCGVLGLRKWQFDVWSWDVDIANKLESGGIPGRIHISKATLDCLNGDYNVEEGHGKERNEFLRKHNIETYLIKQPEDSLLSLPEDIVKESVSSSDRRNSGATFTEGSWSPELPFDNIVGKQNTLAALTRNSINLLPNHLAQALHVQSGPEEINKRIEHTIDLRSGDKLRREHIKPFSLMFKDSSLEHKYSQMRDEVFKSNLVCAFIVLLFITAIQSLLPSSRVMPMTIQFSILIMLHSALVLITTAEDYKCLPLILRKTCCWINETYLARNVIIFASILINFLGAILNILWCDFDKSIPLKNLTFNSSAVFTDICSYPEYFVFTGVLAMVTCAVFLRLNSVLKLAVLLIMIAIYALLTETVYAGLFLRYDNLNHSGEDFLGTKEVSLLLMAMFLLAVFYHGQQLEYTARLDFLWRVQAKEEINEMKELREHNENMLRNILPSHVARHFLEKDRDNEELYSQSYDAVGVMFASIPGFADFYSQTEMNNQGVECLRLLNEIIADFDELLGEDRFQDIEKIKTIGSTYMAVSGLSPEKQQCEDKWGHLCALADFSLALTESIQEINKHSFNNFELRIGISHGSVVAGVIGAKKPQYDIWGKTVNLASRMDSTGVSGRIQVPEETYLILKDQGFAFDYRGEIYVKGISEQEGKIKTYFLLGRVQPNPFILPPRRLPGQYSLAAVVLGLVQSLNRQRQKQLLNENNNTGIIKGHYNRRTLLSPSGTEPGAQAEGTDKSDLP
Adenylate cyclase type 2 (Homo sapiens), sequence (Q08462 whole entry): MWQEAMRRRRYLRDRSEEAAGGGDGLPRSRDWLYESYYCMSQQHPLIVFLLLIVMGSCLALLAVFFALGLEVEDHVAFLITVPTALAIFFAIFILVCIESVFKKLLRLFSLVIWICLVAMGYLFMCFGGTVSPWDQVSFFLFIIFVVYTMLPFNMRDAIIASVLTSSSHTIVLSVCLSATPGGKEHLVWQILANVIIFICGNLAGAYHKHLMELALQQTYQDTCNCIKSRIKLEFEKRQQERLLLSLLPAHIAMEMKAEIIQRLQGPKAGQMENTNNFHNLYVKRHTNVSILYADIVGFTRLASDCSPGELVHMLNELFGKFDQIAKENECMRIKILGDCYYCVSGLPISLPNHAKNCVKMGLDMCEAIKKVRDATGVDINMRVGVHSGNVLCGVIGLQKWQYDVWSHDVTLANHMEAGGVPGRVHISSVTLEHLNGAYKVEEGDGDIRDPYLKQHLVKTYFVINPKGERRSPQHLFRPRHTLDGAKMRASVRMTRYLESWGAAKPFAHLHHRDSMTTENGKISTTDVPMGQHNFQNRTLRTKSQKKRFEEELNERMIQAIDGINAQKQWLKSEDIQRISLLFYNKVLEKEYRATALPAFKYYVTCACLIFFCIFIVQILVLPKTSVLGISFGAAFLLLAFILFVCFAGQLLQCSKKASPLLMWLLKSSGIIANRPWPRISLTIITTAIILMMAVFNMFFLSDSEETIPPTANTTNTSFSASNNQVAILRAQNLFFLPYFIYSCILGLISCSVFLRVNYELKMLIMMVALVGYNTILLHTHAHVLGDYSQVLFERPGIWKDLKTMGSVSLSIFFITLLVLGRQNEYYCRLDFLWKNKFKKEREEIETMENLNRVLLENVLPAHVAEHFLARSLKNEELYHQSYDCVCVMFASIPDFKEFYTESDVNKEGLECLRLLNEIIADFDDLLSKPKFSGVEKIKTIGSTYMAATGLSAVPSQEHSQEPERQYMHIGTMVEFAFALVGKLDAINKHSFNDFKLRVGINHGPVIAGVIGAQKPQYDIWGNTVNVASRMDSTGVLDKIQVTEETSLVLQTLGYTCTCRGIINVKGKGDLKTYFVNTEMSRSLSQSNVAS
Adenylate cyclase type 5 (Homo sapiens), sequence (O95622 whole entry, looked up): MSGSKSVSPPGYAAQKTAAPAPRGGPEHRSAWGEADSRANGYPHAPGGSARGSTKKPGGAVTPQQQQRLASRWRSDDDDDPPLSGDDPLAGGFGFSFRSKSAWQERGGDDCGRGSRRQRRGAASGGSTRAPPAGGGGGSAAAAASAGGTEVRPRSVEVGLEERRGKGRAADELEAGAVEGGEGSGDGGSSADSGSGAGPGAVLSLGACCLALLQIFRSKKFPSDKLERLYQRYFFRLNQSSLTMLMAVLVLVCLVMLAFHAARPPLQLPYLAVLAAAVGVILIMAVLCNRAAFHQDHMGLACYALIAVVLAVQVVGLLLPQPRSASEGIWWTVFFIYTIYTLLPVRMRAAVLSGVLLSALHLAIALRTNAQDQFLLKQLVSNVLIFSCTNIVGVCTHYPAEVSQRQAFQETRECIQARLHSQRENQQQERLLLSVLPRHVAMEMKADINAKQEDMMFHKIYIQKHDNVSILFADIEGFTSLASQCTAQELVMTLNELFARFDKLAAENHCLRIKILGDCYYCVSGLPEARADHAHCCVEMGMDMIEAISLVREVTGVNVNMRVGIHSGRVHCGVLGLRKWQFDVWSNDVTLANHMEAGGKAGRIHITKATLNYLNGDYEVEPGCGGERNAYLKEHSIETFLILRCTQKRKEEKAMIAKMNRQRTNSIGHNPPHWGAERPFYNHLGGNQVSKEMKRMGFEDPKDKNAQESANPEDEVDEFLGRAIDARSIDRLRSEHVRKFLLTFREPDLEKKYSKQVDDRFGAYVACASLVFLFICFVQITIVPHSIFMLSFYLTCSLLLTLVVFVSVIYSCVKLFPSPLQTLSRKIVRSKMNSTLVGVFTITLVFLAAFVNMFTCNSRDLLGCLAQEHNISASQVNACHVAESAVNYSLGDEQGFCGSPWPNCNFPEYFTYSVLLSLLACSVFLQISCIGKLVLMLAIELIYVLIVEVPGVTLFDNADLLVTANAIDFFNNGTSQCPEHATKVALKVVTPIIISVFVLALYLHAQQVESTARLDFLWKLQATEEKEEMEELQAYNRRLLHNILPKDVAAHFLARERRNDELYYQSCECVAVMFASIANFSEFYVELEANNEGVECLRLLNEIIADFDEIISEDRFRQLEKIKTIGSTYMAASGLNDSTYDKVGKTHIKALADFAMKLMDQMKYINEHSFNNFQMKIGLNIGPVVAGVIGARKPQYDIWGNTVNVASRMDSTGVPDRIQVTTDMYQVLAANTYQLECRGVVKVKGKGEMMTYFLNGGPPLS

Turning to `COc1ccc(-c2nnc(NC(=O)c3cc(-c4cccs4)nc4ccccc34)o2)cc1`, the IC50 was found to be 5.6 µM at Adenylate cyclase type 8 [1] and 4.6 µM on Adenylate cyclase type 1 [2]. In addition, the Ratio IC50 in the series filed under Homo sapiens was determined as 1.2. Moreover, the viability at 1 h, 30 µM in [3] was 118%.
For `CCOc1cccc2cc(-c3nnc(NC(=O)c4ccccc4SC)o3)oc12`, in that order: 11 µM, 11 µM, 1 and 127%.
Consider `O=C(Nc1nnc(-c2ccc3c(c2)CCCC3)o1)c1ccc(Cl)cc1`, for which the 50% inhibitory concentration (IC50) is 3.6 µM on Adenylate cyclase type 8 [1] and 1.5 µM on Adenylate cyclase type 1 [2]. Also, in the series listed under Homo sapiens, the Ratio IC50 was 2.4. The viability at 1 h, 30 µM in [3] was determined as 97%.
For `Cc1ccc(C(=O)Nc2nnc(-c3ccc4c(c3)OCCO4)o2)cc1`, the figures for the Activity in series [4] and in series [5] were 194% and 218%, respectively. For the same compound, the IC50 on Adenylate cyclase type 1 [2] was 12 µM. Besides, on Adenylate cyclase type 8 [6], the inhibition worked out at 25%. The viability at 1 h, 30 µM in series [3] is 98%.
As to `O=C(Nc1nnc(-c2ccccc2)o1)c1cccc(C(F)(F)F)c1`, in the series filed under Homo sapiens, the Ratio IC50 is greater than 2.3. The IC50 on Adenylate cyclase type 1 [2] amounted to 13 µM. In addition, the inhibition at Adenylate cyclase type 8 [6] turned out to be 23%. The compound also yielded an Activity in the series with HEK293 of 78%.
Take `O=C(Nc1nnc(-c2ccc(F)cc2)o1)c1ccccc1F`: the inhibition on Adenylate cyclase type 1 [7] came to 12%; at Adenylate cyclase type 8 [6], 13%. Moreover, the viability at 1 h, 30 µM in series [3] stood at 87%.
As to `O=C(Nc1nnc(-c2ccco2)o1)c1ccccc1`, the results for the inhibition on Adenylate cyclase type 1 [7] and at Adenylate cyclase type 8 [6] were 20% and 28%, respectively. In the series on HEK293, this compound yielded an Activity of 73%.
For `O=C(Nc1nnc(-c2ccc(F)cc2)o1)c1cccc(-c2ccccc2)c1`, in the series filed under Homo sapiens, the Ratio IC50 came to 3. In the series with HEK293, this compound registered an Activity of 71%.
For the compound `CC(C)Oc1ccc(C(=O)Nc2nnc(-c3ccco3)o2)cc1`, the results for the inhibition at Adenylate cyclase type 1 [7] and at Adenylate cyclase type 8 [6] were 39% and 21%, respectively. Further, the viability at 1 h, 30 µM in series [3] stood at 58%.
Take `COc1cc(C(=O)Nc2nnc(-c3ccc(F)cc3)o2)cc(C(F)(F)F)c1`: the IC50 at Adenylate cyclase type 8 [1] was found to be 29 µM. Also, the Ratio IC50 in the series filed under Homo sapiens came to 5.8. The viability at 1 h, 30 µM in series [3] came out at 108%.
With `Nc1ncnc2c1NCN2C1CCCO1` (stereo unspecified), at Adenylate cyclase type 1 [8], the inhibition result is “Dose-dependent effect”.
Consider `Cc1cc(C(=O)Nc2nnc(-c3ccc(F)cc3)o2)cc(C(F)(F)F)c1`, for which the Ratio IC50 in the series listed under Homo sapiens was determined as 2.9. Besides, in [3], the viability at 1 h, 30 µM worked out at 102%. Moreover, in the series on Mus musculus [9], the result was Active. In the series on Mus musculus [10], the outcome was inactive. Further, the Activity result in the series on Mus musculus [11] was “Non-Toxic”.
With `O=C(Nc1nnc(-c2ccc3c(c2)CCCC3)o1)c1ccc(Br)cc1`, the Activity in series [4] stood at 215%; in [5], 160%. The Ratio IC50 in the series listed under Homo sapiens lay in the range of 2.23 to 4.5. The viability at 1 h, 30 µM in series [3] lay in the range of 113 to 115%.
On to `Cc1ccc(C(=O)Nc2nnc(-c3ccc(F)cc3)o2)cc1`, for which the Activity in series [4] amounted to 170%; in [5], 341%. In the series filed under Homo sapiens, the Ratio IC50 is greater than 3.6. Moreover, the inhibition on Adenylate cyclase type 8 [6] was 31%. Besides, the viability at 1 h, 30 µM in series [3] was 104%.
For `O=c1cc(C(Cl)(Cl)Cl)oc2ccc(Cl)cc12`, the IC50 at Adenylate cyclase type 1 [12] was determined as 2.3 µM.
Turning to `O=C(Nc1nnc(-c2ccc3c(c2)CCCC3)o1)c1cccc(C(F)(F)F)c1`, the Activity in series [4] was 189%; in series [5] it was 449%. Moreover, the Ratio IC50 in the series filed under Homo sapiens lay within 4.9 to 9. Besides, at Adenylate cyclase type 1 [8], the inhibition entry is “Dose-dependent effect”. The viability at 1 h, 30 µM in [3] was 107 to 125%.
